How the values were obtained:
[1] = molecular target: GABA-A receptor; anion channel; assay: Displacement of [3H]flumazenil from GABA-A receptor in rat cortical membranes; format: cell membranes, Membrane
Procedure, shortened: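 Rat cortex was homogenized in Tris-HCl, washed by centrifugation, incubated 30 min at 37 °C, and stored frozen. Assays used ca. 50 µg protein per 0.55 mL in Tris-citrate 50 mM pH 7.1 with 1 nM [3H]flumazenil for 40 min on ice, then filtered. Nonspecific binding came from 1 µM clonazepam.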

[2] = molecular target: GABA A receptor alpha-1/beta-2/gamma-2 (Homo sapiens); assay: Displacement of [3H]Flumazenil from human GABA-Aalpha1 receptor plus beta-2-gamma-2 expressed in HEK293 cells
[3] = molecular target: T1, GABA A receptor alpha-3/beta-2/gamma-2 (Homo sapiens, UniProt P18507+P34903+P47870); assay: Displacement of [3H]Flumazenil from human GABA-Aalpha3 receptor plus beta-2-gamma-2 expressed in HEK293 cells; format: cell-based
T1 sequence (P47870 whole entry): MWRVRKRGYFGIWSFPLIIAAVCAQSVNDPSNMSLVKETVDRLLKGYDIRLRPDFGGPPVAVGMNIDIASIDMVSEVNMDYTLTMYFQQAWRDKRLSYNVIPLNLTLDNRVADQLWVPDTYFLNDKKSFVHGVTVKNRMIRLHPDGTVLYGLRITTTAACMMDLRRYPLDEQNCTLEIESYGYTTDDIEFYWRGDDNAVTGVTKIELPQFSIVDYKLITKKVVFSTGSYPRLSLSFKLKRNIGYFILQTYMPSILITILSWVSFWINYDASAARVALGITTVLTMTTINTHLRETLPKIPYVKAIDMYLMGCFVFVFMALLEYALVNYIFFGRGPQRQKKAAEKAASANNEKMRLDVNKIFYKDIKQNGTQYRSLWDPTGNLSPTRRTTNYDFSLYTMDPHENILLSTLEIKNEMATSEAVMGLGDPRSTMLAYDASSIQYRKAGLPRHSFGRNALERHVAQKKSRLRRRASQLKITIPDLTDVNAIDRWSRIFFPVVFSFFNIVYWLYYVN
T1 sequence (P18507 whole entry): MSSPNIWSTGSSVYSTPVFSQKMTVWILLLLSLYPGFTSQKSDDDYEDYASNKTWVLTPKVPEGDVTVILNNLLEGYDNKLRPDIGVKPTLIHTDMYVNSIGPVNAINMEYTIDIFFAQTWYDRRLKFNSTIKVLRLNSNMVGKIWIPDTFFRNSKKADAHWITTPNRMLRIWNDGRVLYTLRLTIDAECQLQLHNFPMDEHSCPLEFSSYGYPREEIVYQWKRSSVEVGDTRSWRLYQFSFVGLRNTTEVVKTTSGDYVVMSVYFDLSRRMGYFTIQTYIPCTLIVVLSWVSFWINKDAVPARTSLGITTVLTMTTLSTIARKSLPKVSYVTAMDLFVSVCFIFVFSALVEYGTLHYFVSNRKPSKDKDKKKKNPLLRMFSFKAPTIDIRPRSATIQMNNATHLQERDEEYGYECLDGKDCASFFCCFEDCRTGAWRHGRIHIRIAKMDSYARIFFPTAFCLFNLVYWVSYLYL
T1 sequence (P34903 whole entry): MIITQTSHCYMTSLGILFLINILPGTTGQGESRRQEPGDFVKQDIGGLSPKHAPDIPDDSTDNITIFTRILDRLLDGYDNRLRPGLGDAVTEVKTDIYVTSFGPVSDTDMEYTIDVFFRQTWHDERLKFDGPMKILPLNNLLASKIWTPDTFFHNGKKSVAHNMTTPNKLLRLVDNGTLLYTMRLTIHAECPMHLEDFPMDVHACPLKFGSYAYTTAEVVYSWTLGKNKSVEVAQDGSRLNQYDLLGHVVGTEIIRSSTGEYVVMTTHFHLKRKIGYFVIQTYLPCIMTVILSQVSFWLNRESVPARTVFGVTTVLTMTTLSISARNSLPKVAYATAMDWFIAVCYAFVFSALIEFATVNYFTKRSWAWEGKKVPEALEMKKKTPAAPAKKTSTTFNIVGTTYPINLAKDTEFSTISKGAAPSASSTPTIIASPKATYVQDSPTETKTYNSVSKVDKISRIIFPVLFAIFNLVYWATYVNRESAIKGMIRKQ
Procedure, shortened: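 Membranes of HEK 293 cells carrying human α1β2γ2S or α3β2γ2S GABAA receptors, ca. 25 µg protein per 0.55 mL assay in Tris-citrate 50 mM pH 7.1. Incubated with 1 nM [3H]flumazenil (87 Ci/mmol) and test substance at 0-4 °C for 40 min, then filtered on GF/C and washed. Nonspecific binding taken with 1 µM clonazepam.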

[4] = Selectivity for human GABA-Aalpha1 receptor plus beta-2-gamma-2 over GABA-Aalpha3 receptor plus beta2gamma2

| Ki [1] | SMILES | further results |
| --- | --- | --- |
| 35 nM | CCCCCOC(=O)c1cnc2ccc(CC)cc2c1O |  |
| 28 nM | CCc1ccc2ncc(C(=O)OCC(C)CC)c(O)c2c1 (stereo unspecified) |  |
| 19 nM | CCc1ccc2ncc(C(=O)OC3CCCC3)c(O)c2c1 |  |
| 1.4 nM | CCOC(=O)c1cnc2ccc(Cc3ccccc3)cc2c1O | Ki [2]: 0.27 nM; Ki [3]: 7.2 nM |
| 208 nM | CCc1ccc2ncc(C(=O)O)c(O)c2c1 |  |
| 214 nM | CCc1ccc2ncc(C(=O)OC(C)C)c(O)c2c1 |  |
| 54 nM | CCCCOC(=O)c1cnc2ccccc2c1O |  |
| 78 nM | CCOC(=O)c1cnc2ccccc2c1O |  |
| 15 nM | CCOC(=O)c1cnc2ccc(C(C)C)cc2c1O |  |
| 295 nM | CCc1ccc2ncc(C(=O)OC(C)CC(C)C)c(O)c2c1 (stereo unspecified) |  |
| 2600 nM | CCc1ccc2ncc(C(=O)OC(CC)CC)c(O)c2c1 |  |
| 17 nM | CCCc1ccc2ncc(C(=O)OCC)c(O)c2c1 |  |
| 1.8 nM | CCCOC(=O)c1cnc2ccc(CC)cc2c1O |  |
| 16 nM | CCOC(=O)c1cnc2ccc(Br)cc2c1O | Ki [2]: 14 nM; Ki [3]: 26 nM; Ratio Ki [4]: 2 |
|  | CCOC(=O)c1c[nH]c2ccc(Cc3ccccc3)cc2c1=O | Ratio Ki [4]: 27 |
| > 10000 nM | CCOC(=O)c1cnc2ccnn2c1O |  |
| 0.048 nM | CCCNC(=O)c1cnc2ccc(Cc3ccccc3)cc2c1O |  |
| 122 nM | CCOC(=O)c1cnc2ccc(C(F)(F)F)cc2c1O |  |
| 4200 nM | CCOC(=O)c1c(C)nc2ccc(Br)cc2c1O |  |
| 20 nM | CCOC(=O)c1cnc2ccc(CC)cc2c1O |  |
| 13 nM | CCCCOC(=O)c1cnc2ccc(CC)cc2c1O |  |
| 0.17 nM | CCCOC(=O)c1cnc2ccc(Cc3ccccc3)cc2c1O |  |
| 28 nM | CCc1ccc2ncc(C(=O)OCCC(C)C)c(O)c2c1 | Ki [2]: 4.1 nM; Ki [3]: 89 nM; Ratio Ki [4]: 22 |
| 0.54 nM | CCCCNC(=O)c1cnc2ccc(CC)cc2c1O |  |
| 0.26 nM | CCCNC(=O)c1cnc2ccc(CC)cc2c1O |  |
| 870 nM | CCCOC(=O)c1cnc2cc(C)nn2c1O |  |
| 92 nM | CCc1ccc2ncc(C(=O)OCC(CC)CC)c(O)c2c1 |  |
| > 10000 nM | CCOC(=O)c1cnc2cc(C)nn2c1O |  |

Source: ChEMBL document CHEMBL1146066, “4-quinolone derivatives: high-affinity ligands at the benzodiazepine site of brain GABA A receptors. synthesis, pharmacology, and pharmacophore modeling” (J Med Chem, 2006)
